Test results from ChEMBL document CHEMBL2203229, “Structure Activity Relationship Study of the Cleistriosides and Cleistetrosides for Antibacterial/Anticancer Activity” (ACS Med Chem Lett, 2012).
In brackets after ≈: the same amount, converted by molar mass. Activity calls are given as the source filed them. The calls are words filed in the database; no cut-off is given here.

Experiments:
MDA-MB-435 = experiment: Growth inhibition of human MDA-MB-435 cells at 10 uM after 48 hrs by sulforhodamine B assay; type: functional, cell-based
MCF7 = experiment: Growth inhibition of human MCF7 cells at 10 uM after 48 hrs by sulforhodamine B assay; type: functional, cell-based
A498 = experiment: Growth inhibition of human A498 cells at 10 uM after 48 hrs by sulforhodamine B assay; type: functional, cell-based
SNB-75 = experiment: Growth inhibition of human SNB75 cells at 10 uM after 48 hrs by sulforhodamine B assay; type: functional, cell-based
HCT-15 = experiment: Growth inhibition of human HCT15 cells at 10 uM after 48 hrs by sulforhodamine B assay; type: functional, cell-based
NCI/ADR-RES = experiment: Growth inhibition of human NCI-ADR-RES cells at 10 uM after 48 hrs by sulforhodamine B assay; type: functional, cell-based
HT-29 = experiment: Growth inhibition of human HT-29 cells at 10 uM after 48 hrs by sulforhodamine B assay; type: functional, cell-based
Escherichia coli [1] = experiment: Antibacterial activity against Escherichia coli K-12 BAS901 harboring genetically modified imp-4213, zab4292::Tn5 assessed as growth inhibition after 16 hrs by broth dilution method; type: functional; details: K-12 BAS901, 16 h
Procedure, shortened: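 Kanamycin-resistant strain grown overnight in LB with kanamycin 50 µg/mL, diluted 10-fold, then shaken at 37 °C for 45 min–1 h (~10⁸ CFU/mL). Diluted ~1000-fold to 10⁵ CFU/mL in LB. DMSO stocks (20 mM) prepared as 4X working solutions in LB. Seven 1:2 serial dilutions mixed with equal-volume inoculum. OD600 read with shaking.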

NCI-H460 [2] = experiment: Growth inhibition of human NCI-H460 cells at 10 uM after 48 hrs by sulforhodamine B assay; type: functional, cell-based
SF-539 = experiment: Growth inhibition of human SF539 cells at 10 uM after 48 hrs by sulforhodamine B assay; type: functional, cell-based
Escherichia coli [3] = experiment: Antibacterial activity against Escherichia coli K-12 MG1655 assessed as growth inhibition after 16 hrs by broth dilution method; type: functional; details: K-12 substr. MG1655, 16 h
Procedure, shortened: (§1)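 Strains grown overnight in LB, diluted 10-fold, shaken at 37 °C for 45 min–1 h (~10⁸ CFU/mL), then diluted ~1000-fold to ~10⁵ CFU/mL. Broth dilution in LB: 20 mM DMSO stocks, 1:2 serial dilutions giving seven concentrations, inoculum added 1:1. OD600 read with shaking.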

A549 = experiment: Growth inhibition of human A549 cells at 10 uM after 48 hrs by sulforhodamine B assay; type: functional, cell-based
PC-3 = experiment: Growth inhibition of human PC3 cells at 10 uM after 48 hrs by sulforhodamine B assay; type: functional, cell-based
SR = experiment: Growth inhibition of human SR cells at 10 uM after 48 hrs by sulforhodamine B assay; type: functional, cell-based
RPMI-8226 = experiment: Growth inhibition of human RPMI8226 cells at 10 uM after 48 hrs by sulforhodamine B assay; type: functional, cell-based
NCI-H460 [4] = experiment: Cytotoxicity against human NCI-H460 cells assessed as inhibition of cell viability by MTT assay; type: functional, cell-based
Procedure, shortened: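 NCI-H460 cells in RPMI 1640 with 10% FBS and 2 mM glutamine at 37 °C, 5% CO₂. Seeded at 10,000 cells/well for 12 h, then dosed in 1% FBS medium (DMSO below 0.1% final). MTT (10 µL of 5 mg/mL) for 4 h, formazan dissolved in DMSO for 45 min, absorbance at 562 nm. Triplicate wells, at least three runs (N = 9).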

DU-145 = experiment: Growth inhibition of human DU145 cells at 10 uM after 48 hrs by sulforhodamine B assay; type: functional, cell-based
SK-MEL-5 = experiment: Growth inhibition of human SK-MEL-5 cells at 10 uM after 48 hrs by sulforhodamine B assay; type: functional, cell-based
[5] = Antibacterial activity against Bacillus subtilis JH642 containing trpC2 pheA1 assessed as growth inhibition after 16 hrs by broth dilution method; type: functional, Bacillus subtilis subsp. subtilis str. JH642; procedure, shortened: as §1
BT-549 = experiment: Growth inhibition of human BT549 cells at 10 uM after 48 hrs by sulforhodamine B assay; type: functional, cell-based
CAKI-1 = experiment: Growth inhibition of human CAKI-1 cells at 10 uM after 48 hrs by sulforhodamine B assay; type: functional, cell-based
OVCAR-3 = experiment: Growth inhibition of human OVCAR3 cells at 10 uM after 48 hrs by sulforhodamine B assay; type: functional, cell-based

Row | Compound | growth inhibition (GI) (MDA-MB-435) | growth inhibition (GI) (MCF7) | growth inhibition (GI) (A498) | growth inhibition (GI) (SNB-75) | growth inhibition (GI) (HCT-15) | growth inhibition (GI) (NCI/ADR-RES) | growth inhibition (GI) (HT-29) | MIC (Escherichia coli [1]) [µM] | growth inhibition (GI) (NCI-H460 [2]) | growth inhibition (GI) (SF-539) | MIC (Escherichia coli [3]) [µM] | growth inhibition (GI) (A549) | growth inhibition (GI) (PC-3) | growth inhibition (GI) (SR) | growth inhibition (GI) (RPMI-8226) | IC50 (NCI-H460 [4]) [µM] | growth inhibition (GI) (DU-145) | growth inhibition (GI) (SK-MEL-5) | MIC [5] [µM] | growth inhibition (GI) (BT-549) | also measured
1 | CCCCCCCCCCCCO[C@@H]1O[C@@H](C)[C@H](O[C@@H]2O[C@@H](C)[C@H](OC(C)=O)[C@@H](O[C@@H]3O[C@@H](C)[C@H](OC(C)=O)[C@@H](O[C@@H]4O[C@@H](C)[C@H](O)[C@@H](O)[C@H]4O)[C@H]3OC(C)=O)[C@H]2O)[C@@H](O)[C@H]1O | inactive | inactive | inactive | inactive | inactive | inactive | inactive | > 64 | inactive | inactive | > 64 | inactive | inactive | inactive | inactive | 12.2 | inactive | inactive | 8 (≈ 7.18 µg/mL) | inactive | growth inhibition (GI) (CAKI-1): inactive; growth inhibition (GI) (OVCAR-3): inactive
2 | CCCCCCCCCCCCO[C@@H]1O[C@@H](C)[C@H](O[C@@H]2O[C@@H](C)[C@H](OC(C)=O)[C@@H](O[C@@H]3O[C@@H](C)[C@H](O)[C@@H](O[C@@H]4O[C@@H](C)[C@H](O)[C@@H](O)[C@H]4O)[C@H]3OC(C)=O)[C@H]2O)[C@@H](O)[C@H]1O | inactive | inactive | inactive | inactive | inactive | inactive | inactive | 16 (≈ 13.7 µg/mL) | inactive | inactive | > 64 | inactive | inactive | inactive | inactive | 15.4 | inactive | inactive | 8 (≈ 6.84 µg/mL) | inactive | growth inhibition (GI) (CAKI-1): inactive; growth inhibition (GI) (OVCAR-3): inactive
3 | CCCCCCCCCCCCO[C@@H]1O[C@@H](C)[C@H](O[C@@H]2O[C@@H](C)[C@H](OC(C)=O)[C@@H](O[C@@H]3O[C@@H](C)[C@H](O)[C@@H](O[C@@H]4O[C@@H](C)[C@H](OC(C)=O)[C@@H](O)[C@H]4O)[C@H]3OC(C)=O)[C@H]2O)[C@@H](O)[C@H]1O | inactive | inactive | inactive | inactive | inactive | inactive | inactive | 16 (≈ 14.4 µg/mL) | inactive | inactive | > 64 | inactive | inactive | inactive | inactive | 16.5 | inactive | inactive | 8 (≈ 7.18 µg/mL) | inactive | growth inhibition (GI) (CAKI-1): inactive; growth inhibition (GI) (OVCAR-3): inactive
